Test results reported in ChEMBL document CHEMBL5303300, “EUbOPEN Chemogenomics Library - Multiplex” (2023).
Several values for one entry are separate records, joined by “and”; a condition that tells them apart may be missing. Equal values may be shown once.

Tested on: Fibroblast
Test: Multiplex assay against human fibroblast
Format: toxicity, cell-based
Settings: number of replicates 2
Summary of the method: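 Tubulin, mitochondrial-mass and membrane-permeability phenotypes are per cents of healthy-nucleus cells. Cells were gated by CellPathfinder machine learning into Hoechst high-intensity objects or normal cells, normal cells into healthy, pyknosed or fragmented nuclei, and pyknosed cells into mitotic or apoptotic. Before that, live cells stained at seeding with Hoechst33342, BioTracker Green Microtubule Cytoskeleton Dye, MitoTracker Red and Annexin V Alexa Fluor 680 were imaged on a CQ1 microscope at 37°C and 5% CO2 after compound addition.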

[1] = 12 h, 1 µM, compound concentration 1 uM
[2] = 12 h, 10 µM, compound concentration 10 uM
[3] = 24 h, 1 µM, compound concentration 1 uM
[4] = 24 h, 10 µM, compound concentration 10 uM
[5] = 48 h, 1 µM, compound concentration 1 uM
[6] = 48 h, 10 µM, compound concentration 10 uM

With `Cc1ccc(C(=O)Nc2cc(N3CCN(C)CC3)cc(C(F)(F)F)c2)cc1-n1cc(-c2cnn(C)c2C)nn1.Cl` the “Population Apoptotic (%)” value [1] was 40% and 42%, the “Population Fragmented Nuclei (%)” value [1] was 6% and 16% and the “Population Healthy Nuclei (%)” value [1] was 48% and 59%. The “Population Hoechst High Intensity Objects (%)” value [1] was 0%, the “Population Membrane Permeable-Phenotype (%)” value [1] was 20% and 12% and the “Population Mitochondria Different-Phenotype (%)” value [1] was 2%. The “Population Mitotic Cells (%)” value [1] was 59% and 57%, the “Population Normal (%)” value [1] was 100% and the “Population Pyknosed Nuclei (%)” value [1] was 44% and 24%. The “Population Tubulin-Different-Phenotype (%)” value [1] was 35% and 32%, the “Total Cell Count” value [1] was 165 and 172 and the “Population Apoptotic (%)” value [2] was 61% and 35%. The “Population Fragmented Nuclei (%)” value [2] was 17% and 18%, the “Population Healthy Nuclei (%)” value [2] was 51% and 62% and the “Population Hoechst High Intensity Objects (%)” value [2] was 0% and 1%. For the same compound, the “Population Membrane Permeable-Phenotype (%)” value [2] was 12% and 11%, the “Population Mitochondria Different-Phenotype (%)” value [2] was 4% and 7% and the “Population Mitotic Cells (%)” value [2] was 38% and 64%. For the same compound, the “Population Normal (%)” value [2] was 99% and 98%, the “Population Pyknosed Nuclei (%)” value [2] was 30% and 19% and the “Population Tubulin-Different-Phenotype (%)” value [2] was 85% and 70%. For the same compound, the “Total Cell Count” value [2] was 198 and 294, the “Population Apoptotic (%)” value [3] was 65% and 41% and the “Population Fragmented Nuclei (%)” value [3] was 10% and 17%. For the same compound, the “Population Healthy Nuclei (%)” value [3] was 46% and 59%, the “Population Hoechst High Intensity Objects (%)” value [3] was 0% and the “Population Membrane Permeable-Phenotype (%)” value [3] was 7% and 4%. The “Population Mitochondria Different-Phenotype (%)” value [3] was 7%, the “Population Mitotic Cells (%)” value [3] was 34% and 58% and the “Population Normal (%)” value [3] was 99% and 100%. The “Population Pyknosed Nuclei (%)” value [3] was 42% and 23%, the “Population Tubulin-Different-Phenotype (%)” value [3] was 36% and 35% and the “Total Cell Count” value [3] was 150 and 176. The “Population Apoptotic (%)” value [4] was 68% and 63%, the “Population Fragmented Nuclei (%)” value [4] was 16% and 17% and the “Population Healthy Nuclei (%)” value [4] was 57% and 59%. The “Population Hoechst High Intensity Objects (%)” value [4] was 0% and 1%, the “Population Membrane Permeable-Phenotype (%)” value [4] was 7% and 5% and the “Population Mitochondria Different-Phenotype (%)” value [4] was 12% and 15%. For the same compound, the “Population Mitotic Cells (%)” value [4] was 31% and 36%, the “Population Normal (%)” value [4] was 99% and 98% and the “Population Pyknosed Nuclei (%)” value [4] was 25% and 23%. The “Population Tubulin-Different-Phenotype (%)” value [4] was 76% and 58%, the “Total Cell Count” value [4] was 261 and 279 and the “Population Apoptotic (%)” value [5] was 76% and 68%. The “Population Fragmented Nuclei (%)” value [5] was 15% and 18%, the “Population Healthy Nuclei (%)” value [5] was 49% and 66% and the “Population Hoechst High Intensity Objects (%)” value [5] was 0% and 1%. For the same compound, the “Population Membrane Permeable-Phenotype (%)” value [5] was 2%, the “Population Mitochondria Different-Phenotype (%)” value [5] was 5% and the “Population Mitotic Cells (%)” value [5] was 23% and 32%. The “Population Normal (%)” value [5] was 100% and 98%, the “Population Pyknosed Nuclei (%)” value [5] was 34% and 15% and the “Population Tubulin-Different-Phenotype (%)” value [5] was 32% and 19%. The “Total Cell Count” value [5] was 161 and 167, the “Population Apoptotic (%)” value [6] was 84% and 82% and the “Population Fragmented Nuclei (%)” value [6] was 19%. The “Population Healthy Nuclei (%)” value [6] was 59% and 63%, the “Population Hoechst High Intensity Objects (%)” value [6] was 3% and 4% and the “Population Membrane Permeable-Phenotype (%)” value [6] was 5% and 6%. The “Population Mitochondria Different-Phenotype (%)” value [6] was 10%, the “Population Mitotic Cells (%)” value [6] was 15% and 17% and the “Population Normal (%)” value [6] was 96% and 95%. The “Population Pyknosed Nuclei (%)” value [6] was 21% and 17%, the “Population Tubulin-Different-Phenotype (%)” value [6] was 68% and 54% and the “Total Cell Count” value [6] was 226 and 303.
With `COc1cccc(Cn2cc(C(=O)Nc3ccc(C)c(S(=O)(=O)N4CCOCC4)c3)c(-c3ccc(C)cc3)n2)c1` the “Population Apoptotic (%)” value [1] was 48% and 37%, the “Population Fragmented Nuclei (%)” value [1] was 7% and 6% and the “Population Healthy Nuclei (%)” value [1] was 65% and 67%. The “Population Hoechst High Intensity Objects (%)” value [1] was 0% and 1%, the “Population Membrane Permeable-Phenotype (%)” value [1] was 13% and 10% and the “Population Mitochondria Different-Phenotype (%)” value [1] was 2% and 3%. The “Population Mitotic Cells (%)” value [1] was 51% and 62%, the “Population Normal (%)” value [1] was 100% and 98% and the “Population Pyknosed Nuclei (%)” value [1] was 26% and 27%. For the same compound, the “Population Tubulin-Different-Phenotype (%)” value [1] was 44% and 39%, the “Total Cell Count” value [1] was 152 and 203 and the “Population Apoptotic (%)” value [2] was 39% and 45%. For the same compound, the “Population Fragmented Nuclei (%)” value [2] was 6% and 7%, the “Population Healthy Nuclei (%)” value [2] was 63% and 53% and the “Population Hoechst High Intensity Objects (%)” value [2] was 0% and 1%. The “Population Membrane Permeable-Phenotype (%)” value [2] was 21% and 28%, the “Population Mitochondria Different-Phenotype (%)” value [2] was 2% and 1% and the “Population Mitotic Cells (%)” value [2] was 60% and 54%. For the same compound, the “Population Normal (%)” value [2] was 100% and 98%, the “Population Pyknosed Nuclei (%)” value [2] was 29% and 38% and the “Population Tubulin-Different-Phenotype (%)” value [2] was 93% and 85%. For the same compound, the “Total Cell Count” value [2] was 191 and 229, the “Population Apoptotic (%)” value [3] was 57% and 42% and the “Population Fragmented Nuclei (%)” value [3] was 9% and 10%. The “Population Healthy Nuclei (%)” value [3] was 64% and 59%, the “Population Hoechst High Intensity Objects (%)” value [3] was 0% and the “Population Membrane Permeable-Phenotype (%)” value [3] was 13% and 9%. For the same compound, the “Population Mitochondria Different-Phenotype (%)” value [3] was 1% and 3%, the “Population Mitotic Cells (%)” value [3] was 42% and 57% and the “Population Normal (%)” value [3] was 100%. For the same compound, the “Population Pyknosed Nuclei (%)” value [3] was 25% and 30%, the “Population Tubulin-Different-Phenotype (%)” value [3] was 44% and 38% and the “Total Cell Count” value [3] was 162 and 205. The “Population Apoptotic (%)” value [4] was 66% and 67%, the “Population Fragmented Nuclei (%)” value [4] was 9% and the “Population Healthy Nuclei (%)” value [4] was 70% and 57%. The “Population Hoechst High Intensity Objects (%)” value [4] was 0% and 1%, the “Population Membrane Permeable-Phenotype (%)” value [4] was 14% and 20% and the “Population Mitochondria Different-Phenotype (%)” value [4] was 2% and 7%. The “Population Mitotic Cells (%)” value [4] was 33% and 32%, the “Population Normal (%)” value [4] was 100% and 98% and the “Population Pyknosed Nuclei (%)” value [4] was 19% and 32%. For the same compound, the “Population Tubulin-Different-Phenotype (%)” value [4] was 90% and 84%, the “Total Cell Count” value [4] was 199 and 219 and the “Population Apoptotic (%)” value [5] was 73% and 64%. The “Population Fragmented Nuclei (%)” value [5] was 13% and 11%, the “Population Healthy Nuclei (%)” value [5] was 65% and 67% and the “Population Hoechst High Intensity Objects (%)” value [5] was 0%. For the same compound, the “Population Membrane Permeable-Phenotype (%)” value [5] was 6% and 9%, the “Population Mitochondria Different-Phenotype (%)” value [5] was 1% and 2% and the “Population Mitotic Cells (%)” value [5] was 26% and 35%. For the same compound, the “Population Normal (%)” value [5] was 100% and 99%, the “Population Pyknosed Nuclei (%)” value [5] was 21% and 20% and the “Population Tubulin-Different-Phenotype (%)” value [5] was 34%. The “Total Cell Count” value [5] was 178 and 191, the “Population Apoptotic (%)” value [6] was 75% and the “Population Fragmented Nuclei (%)” value [6] was 15% and 17%. The “Population Healthy Nuclei (%)” value [6] was 69% and 58%, the “Population Hoechst High Intensity Objects (%)” value [6] was 0% and 1% and the “Population Membrane Permeable-Phenotype (%)” value [6] was 25% and 23%. The “Population Mitochondria Different-Phenotype (%)” value [6] was 1% and 5%, the “Population Mitotic Cells (%)” value [6] was 25% and the “Population Normal (%)” value [6] was 100% and 98%. For the same compound, the “Population Pyknosed Nuclei (%)” value [6] was 15% and 23%, the “Population Tubulin-Different-Phenotype (%)” value [6] was 89% and 83% and the “Total Cell Count” value [6] was 210 and 238.
In the case of `CS(=O)(=O)c1ccc(C(=O)Nc2cccc(COc3ccc(Br)cc3CN3CCC[C@H](O)C3)c2)c(Cl)c1.O=CO`, the “Population Healthy Nuclei (%)” value [1] is reported as 71% and 60%, the “Population Hoechst High Intensity Objects (%)” value [1] is reported as 0% and the “Population Mitotic Cells (%)” value [1] is reported as 55% and 58%. For the same compound, the “Population Pyknosed Nuclei (%)” value [1] was 17% and 22%, the “Total Cell Count” value [1] was 200 and 202 and the “Population Healthy Nuclei (%)” value [2] was 52% and 60%. The “Population Hoechst High Intensity Objects (%)” value [2] was 0%, the “Population Mitotic Cells (%)” value [2] was 49% and 62% and the “Population Pyknosed Nuclei (%)” value [2] was 18%. The “Total Cell Count” value [2] was 221 and 338, the “Population Healthy Nuclei (%)” value [3] was 72% and 64% and the “Population Hoechst High Intensity Objects (%)” value [3] was 0%. The “Population Mitotic Cells (%)” value [3] was 38% and 53%, the “Population Pyknosed Nuclei (%)” value [3] was 21% and the “Total Cell Count” value [3] was 214 and 180. The “Population Healthy Nuclei (%)” value [4] was 50% and 65%, the “Population Hoechst High Intensity Objects (%)” value [4] was 0% and the “Population Mitotic Cells (%)” value [4] was 35% and 26%. For the same compound, the “Population Pyknosed Nuclei (%)” value [4] was 21% and 12%, the “Total Cell Count” value [4] was 261 and 390 and the “Population Healthy Nuclei (%)” value [5] was 73% and 72%. For the same compound, the “Population Hoechst High Intensity Objects (%)” value [5] was 0%, the “Population Mitotic Cells (%)” value [5] was 20% and 29% and the “Population Pyknosed Nuclei (%)” value [5] was 12%. For the same compound, the “Total Cell Count” value [5] was 198 and 185, the “Population Healthy Nuclei (%)” value [6] was 54% and 63% and the “Population Hoechst High Intensity Objects (%)” value [6] was 0%. For the same compound, the “Population Mitotic Cells (%)” value [6] was 10% and 9%, the “Population Pyknosed Nuclei (%)” value [6] was 7% and the “Total Cell Count” value [6] was 285 and 416.
